The full list was thinned out, with hits kept by preference.
A1 apoptosis 2: A1 inhibitors via caspase activation, primary screen, cell-based, luminescence, HTS, two replicates; 24,000 tested, under 10 active; caspase activation, % (no concentration beside the values); MEF A1-2A-BIM cells, caspase-Glo luminescence, 3 h; percent of clofoctol response, DMSO zero; in the data active = caspase activation above about 5.9%
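Material: A1-2A-BIM-expressing MEF cells. Buffer or medium: RPMI-1640 plus 10% FBS. Incubation: cells settled overnight, compound exposure 3 h at 37 °C, 5% CO2. Signal: Caspase-Glo 3/7 luminescence, 1 h at room temperature.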
INS-1E rescue: protection of INS-1E cells from cytokine death, primary screen, ATP luminescence, single point | INS-1E cytokine-induced death, 48 h; normalised: neutral wells 0, positive control 100 | protection from cytokine-induced ATP loss, % at 10 µM | 20,000 compounds, 0.1% hits | AID 488910, 2010;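 active = mean replicate protection from cytokine-induced ATP loss at least 50% and at least 75% of replicates each reaching 50%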
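assay system = INS-1E rat insulinoma cells | amount = 8000 cells per well | medium = phenol-red-free RPMI with 5% fetal bovine serum | doses = one compound concentration, pin transfer | timing = 48 h cytokine plus compound treatment, 10 min reagent incubation | also added = IL-1β, TNF-α and IFN-γ cytokine mix | signal = CellTiter-Glo luminescence measuring cellular ATP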
T cruzi intra: inhibitors of intracellular Trypanosoma cruzi, primary screen, cell-based, plate reader, single point, set 2; activity score (inhibition), % at 5.01 µM; AID 651903, 2012; 22,000 compounds, 4.9% hits; intracellular Trypanosoma cruzi in host cells; in the data active = activity score above about 55%;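 also: parasites and compound incubated about four days before reading; 0% = median of neutral control wells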
An asterisk follows results filed as active; ? = inconclusive; / = no result given.

SMILES	A1 apoptosis 2	INS-1E rescue	T cruzi intra
C[C@@H]1CN([C@H](C)CO)C(=O)Cc2cc(NC(=O)Nc3ccc(F)cc3)ccc2O[C@H]1CN(C)Cc1ccc2c(c1)OCO2	0	-2	7
C[C@@H]1CN([C@H](C)CO)C(=O)Cc2cc(NS(=O)(=O)c3ccc(Cl)cc3)ccc2O[C@H]1CN(C)Cc1ccc2c(c1)OCO2	1	-6	64*
C[C@@H]1CN([C@@H](C)CO)C(=O)c2cc(NC(=O)Nc3ccc(F)cc3)ccc2O[C@@H](C)CCCCO[C@H]1CN(C)Cc1ccc(Cl)c(Cl)c1	-1	/	/
O=C(N/N=C/c1cc(O)ccc1[N+](=O)[O-])c1ccccc1O	-4	-38	2
Cc1nnc(Sc2ccc(/C=N/NC(=O)c3cccc(C(=O)NO)c3)o2)n1C	/	4	-23
Cc1ccc(S(=O)(=O)N(C)C[C@H]2Oc3ccc(NC(=O)Nc4ccc(C(F)(F)F)cc4)cc3CC(=O)N([C@H](C)CO)C[C@H]2C)cc1	0	-5	64*
Cc1noc(C)c1S(=O)(=O)Nc1ccc2c(c1)C(=O)N([C@@H](C)CO)C[C@@H](C)[C@H](CN(C)Cc1ccc3c(c1)OCO3)O2	/	0	1
Cc1ccc(O)c(/C=N/NC(=O)CCCCCC(=O)O)c1	0	-8	1
C[C@H]1CN([C@@H](C)CO)C(=O)c2cc(NC(=O)Nc3ccc(C(F)(F)F)cc3)ccc2O[C@@H]1CN(C)Cc1ccc(Cl)c(Cl)c1	/	-52	11
O=C(/C=C/c1ccc(OCCCc2ccccc2)cc1)NO	0	/	/
C[C@@H]1CN([C@H](C)CO)C(=O)c2cccc(NC(=O)NC3CCCCC3)c2O[C@H]1CN(C)Cc1ccccc1	-2	8	23
Cc1cccc(CN(C)C[C@@H]2Oc3ncc(-c4ccc(F)cc4)cc3C(=O)N([C@H](C)CO)C[C@@H]2C)c1	/	/	34
[N-]=[N+]=NCC(=O)N1CCN(c2ccccc2)CC1	1	/	/
C[C@@H]1CN([C@@H](C)CO)C(=O)Cc2cc(NC(=O)Nc3ccc4c(c3)OCO4)ccc2O[C@@H]1CN(C)Cc1ccc2c(c1)OCO2	/	-9	25
C[C@@H]1CN([C@H](C)CO)C(=O)Cc2cc(NS(=O)(=O)c3ccc(F)cc3)ccc2O[C@@H]1CN(C)S(=O)(=O)c1ccc(Cl)cc1	/	0	58*
C=CCOC(=O)[C@H]1[C@@H]2C(=O)O[C@@H](c3ccccc3)[C@@H](c3ccccc3)N2[C@@H](c2ccc(OCCOC(=O)[C@@H]3C[C@@H]4C(=O)NCC(=O)N4[C@@H]3c3ccc(O)cc3)cc2)[C@]12C(=O)Nc1ccccc12	1	/	/
Cc1cc(C(=O)Nc2cccc3c2O[C@H](CN(C)Cc2ccc(C(=O)Nc4ccccc4N)cc2)[C@H](C)CN([C@H](C)CO)C3=O)n(C)n1	-1	0	63*
C[C@@H]1CCCCO[C@H](CN(C)Cc2ccc(C(F)(F)F)cc2)[C@H](C)CN([C@@H](C)CO)C(=O)c2cc(NS(=O)(=O)c3ccc(Cl)cc3)ccc2O1	0	/	/
C[C@H](CO)N1C[C@H](C)[C@H](CN(C)C(=O)NC2CCCC2)Oc2ncc(-c3cc4ccccc4o3)cc2C1=O	-1	/	32
CCCC(O)C#Cc1cnc2c(c1)C(=O)N([C@H](C)CO)C[C@H](C)[C@H](CN(C)S(=O)(=O)c1ccc(F)cc1)O2 (some centres not stated)	0	/	18
C[C@H](CO)N1C[C@H](C)[C@H](CN(C)Cc2ccc(C(F)(F)F)cc2)Oc2ccc(NC(=O)Nc3ccc(F)cc3)cc2C1=O	-2	/	58*
O=C(CCCCC(=O)N/N=C/c1ccc2ccccc2c1)NO	0	73*	18
Cc1ccc(S(=O)(=O)Nc2ccc3c(c2)CC(=O)N([C@@H](C)CO)C[C@@H](C)[C@@H](CN(C)Cc2ccc4c(c2)OCO4)O3)cc1	-2	-3	27
O=C(CCCCCCC(=O)Nc1ccccc1O)N/N=C/[C@H](O)[C@@H](O)[C@H](O[C@@H]1O[C@H](CO)[C@H](O)[C@H](O)[C@H]1O)[C@H](O)CO	/	-14	1
C[C@H](CO)N1C[C@H](C)[C@H](CN(C)S(=O)(=O)c2cccc(F)c2)Oc2ncc(C#Cc3ccc(F)cc3)cc2C1=O	/	-15	64*
C[C@@H]1CN([C@H](C)CO)C(=O)Cc2cc(NC(=O)Nc3ccc(C(F)(F)F)cc3)ccc2O[C@@H]1CN(C)Cc1ccc(Oc2ccccc2)cc1	1	-35	80*
C[C@@H]1CN([C@H](C)CO)C(=O)Cc2cc(NC(=O)C3CCCCC3)ccc2O[C@@H]1CN(C)Cc1ccc(-c2ccccc2)cc1	2	-77	?
Cc1noc(C)c1S(=O)(=O)Nc1ccc2c(c1)CC(=O)N([C@@H](C)CO)C[C@H](C)[C@@H](CN(C)Cc1ccc(-c3ccccc3)cc1)O2	0	-4	66*
COc1ccc(C#Cc2ccc3c(c2)[C@]2(C(=O)N3)[C@H](C(N)=O)[C@H]3C(=O)O[C@H](c4ccccc4)[C@H](c4ccccc4)N3[C@@H]2c2ccccc2OCCO)cc1	-1	/	/
O=C(CCCCCC(=O)Nc1ccccc1O)N/N=C\c1cccnc1Cl	/	1	5

Compound activity (PubChem)
